Active and inactive are the calls of the source. The calls are words filed in the database; no cut-off is given here.
Legend:
[1] = system: Mus musculus; assay: Clastogenic effect on C57BL mouse assessed as number of metaphase chromosomal breaks in bone marrow cells at 3.5 mg/kg, ip after 24 hrs; format: functional; conditions: route intraperitoneal
Summary of the method: (§1)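 Inbred male and female C57Bl mice (20.0 ± 1.5 g), groups of 3 males + 3 females, 5 controls given 0.9% NaCl. Single i.p. dose. Colchicine 40 mg/kg i.p. 1 h before femoral bone marrow harvest. Cells in 0.075 M KCl for 20 min at 37 °C, fixed in methanol–acetic acid (3:1), stained with 5% Giemsa. At least 50 metaphases scored per animal for breaks, fragments, centromere/centromeric and telomere/telomeric fusions. Mitotic index from 1500 cells per animal. Group mean ± SE.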

[2] = system: Mus musculus; assay: Clastogenic effect on C57BL mouse assessed as number of metaphase chromosomal fragments in bone marrow cells at 3.5 mg/kg, ip after 24 hrs; format: functional; conditions: route intraperitoneal; summary of the method: as §1
[3] = system: Mus musculus; assay: Clastogenic effect on C57BL mouse assessed as number of metaphase chromosomal centromere/centromeric fusion in bone marrow cells at 3.5 mg/kg, ip after 24 hrs; format: functional; conditions: route intraperitoneal; summary of the method: as §1
[4] = system: Mus musculus; assay: Clastogenic effect on C57BL mouse assessed as number of metaphase chromosome telomere/telomeric fusion in bone marrow cells at 3.5 mg/kg, ip after 24 hrs; format: functional; conditions: route intraperitoneal; summary of the method: as §1
[5] = system: Mus musculus; assay: Clastogenic effect on C57BL mouse assessed as mitotic index in bone marrow cells at 3.5 mg/kg, ip after 24 hrs; format: functional; conditions: route intraperitoneal; summary of the method: as §1
[6] = system: Mus musculus; assay: Clastogenic effect on C57BL mouse assessed as bone marrow cells with abberation at 3.5 mg/kg, ip after 24 hrs; format: functional; conditions: route intraperitoneal; summary of the method: as §1
[7] = system: HL-60; assay: Cytotoxicity against human HL60 cells after 72 hrs by MTT assay; format: functional, cell-based; conditions: HL-60, 72 h
Summary of the method: (§2)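 Cells at 37 °C, 5% CO2; 293T in DMEM, others in RPMI 1640, both with 2 mM L-glutamine and 10% FCS. Seeded 10⁴ cells/well, 24 h preincubation, then compounds 0.195–200 µM (DMSO ≤1% final) for 72 h continuous. MTT added, 4 h, formazan dissolved in 5% formic acid-acidified DMSO, absorbance read; IC50 = concentration giving 50% survival decrease.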

[8] = system: Mus musculus; assay: Clastogenic effect on C57BL mouse assessed as number of metaphase chromosomal centromere/centromeric fusion in bone marrow cells at 100 mg/kg, ip after 24 hrs; format: functional; conditions: route intraperitoneal
Summary of the method: (§3)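 Inbred male and female C57Bl mice, groups of 3 males + 3 females, dosed i.p. (0.9% NaCl vehicle/negative control); mitomycin C 3.5 mg/kg positive control. Colchicine 40 mg/kg i.p. 1 h before femoral bone marrow harvest; hypotonic 0.075 M KCl 20 min at 37 °C, methanol-acetic acid fixation, Giemsa stain; ≥50 metaphases per animal scored; group mean ± SE.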

[9] = system: HD-MY-Z; assay: Cytotoxicity against human HD-MY-Z cells after 72 hrs by MTT assay; format: functional, cell-based; summary of the method: as §2
[10] = system: DOHH-2; assay: Cytotoxicity against human DOHH2 cells after 72 hrs by MTT assay; format: functional, cell-based; conditions: DOHH-2, 72 h; summary of the method: as §2
[11] = system: Mus musculus; assay: Clastogenic effect on C57BL mouse assessed as number of metaphase chromosome telomere/telomeric fusion in bone marrow cells at 10 mg/kg, ip after 48 hrs; format: functional; conditions: route intraperitoneal; summary of the method: as §3
[12] = system: LAMA-84; assay: Cytotoxicity against human LAMA-84 cells after 72 hrs by MTT assay; format: functional, cell-based; conditions: LAMA-84, 72 h; summary of the method: as §2
[13] = system: Mus musculus; assay: Clastogenic effect on C57BL mouse assessed as number of metaphase chromosomal breaks in bone marrow cells at 10 mg/kg, ip after 24 hrs; format: functional; conditions: route intraperitoneal; summary of the method: as §3
[14] = system: Mus musculus; assay: Clastogenic effect on C57BL mouse assessed as number of metaphase chromosomal breaks in bone marrow cells at 100 mg/kg, ip after 48 hrs; format: functional; conditions: route intraperitoneal; summary of the method: as §3
[15] = system: Mus musculus; assay: Clastogenic effect on C57BL mouse assessed as mitotic index in bone marrow cells at 10 mg/kg, ip after 24 hrs; format: functional; conditions: route intraperitoneal
Summary of the method: (§4)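 C57Bl mice (3 males + 3 females per group) given compound i.p.; saline controls. Colchicine 40 mg/kg i.p. 1 h before bone marrow harvest from femur; hypotonic KCl, fixed, Giemsa-stained slides. Mitotic index = dividing cells counted among 1500 cells per animal; per-animal values averaged as group mean ± SE.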

[16] = system: Mus musculus; assay: Clastogenic effect on C57BL mouse assessed as number of metaphase chromosome telomere/telomeric fusion in bone marrow cells at 100 mg/kg, ip after 24 hrs; format: functional; conditions: route intraperitoneal; summary of the method: as §3
[17] = system: Mus musculus; assay: Clastogenic effect on C57BL mouse assessed as bone marrow cells with abberation at 10 mg/kg, ip after 48 hrs; format: functional; conditions: route intraperitoneal; summary of the method: as §3
[18] = system: Mus musculus; assay: Clastogenic effect on C57BL mouse assessed as bone marrow cells with abberation at 100 mg/kg, ip after 24 hrs; format: functional; conditions: route intraperitoneal; summary of the method: as §3
[19] = system: Mus musculus; assay: Clastogenic effect on C57BL mouse assessed as number of metaphase chromosome telomere/telomeric fusion in bone marrow cells at 100 mg/kg, ip after 48 hrs; format: functional; conditions: route intraperitoneal; summary of the method: as §3
[20] = system: Mus musculus; assay: Clastogenic effect on C57BL mouse assessed as number of metaphase chromosomal centromere/centromeric fusion in bone marrow cells at 100 mg/kg, ip after 48 hrs; format: functional; conditions: route intraperitoneal; summary of the method: as §3
[21] = system: Mus musculus; assay: Clastogenic effect on C57BL mouse assessed as number of metaphase chromosomal centromere/centromeric fusion in bone marrow cells at 10 mg/kg, ip after 24 hrs; format: functional; conditions: route intraperitoneal; summary of the method: as §3
[22] = system: EJ; assay: Cytotoxicity against human EJ cells after 72 hrs by MTT assay; format: functional, cell-based; summary of the method: as §2
[23] = system: Mus musculus; assay: Clastogenic effect on C57BL mouse assessed as number of metaphase chromosomal fragments in bone marrow cells at 10 mg/kg, ip after 24 hrs; format: functional; conditions: route intraperitoneal; summary of the method: as §3
[24] = system: Mus musculus; assay: Clastogenic effect on C57BL mouse assessed as mitotic index in bone marrow cells at 100 mg/kg, ip after 24 hrs; format: functional; conditions: route intraperitoneal; summary of the method: as §4
[25] = system: Mus musculus; assay: Clastogenic effect on C57BL mouse assessed as number of metaphase chromosomal breaks in bone marrow cells at 10 mg/kg, ip after 48 hrs; format: functional; conditions: route intraperitoneal; summary of the method: as §3
[26] = system: Mus musculus; assay: Clastogenic effect on C57BL mouse assessed as number of metaphase chromosome telomere/telomeric fusion in bone marrow cells at 10 mg/kg, ip after 24 hrs; format: functional; conditions: route intraperitoneal; summary of the method: as §3
[27] = system: K562; assay: Cytotoxicity against human K562 cells after 72 hrs by MTT assay; format: functional, cell-based; conditions: K562, 72 h; summary of the method: as §2
[28] = system: Mus musculus; assay: Clastogenic effect on C57BL mouse assessed as number of metaphase chromosomal fragments in bone marrow cells at 100 mg/kg, ip after 48 hrs; format: functional; conditions: route intraperitoneal; summary of the method: as §3
[29] = system: Mus musculus; assay: Clastogenic effect on C57BL mouse assessed as number of metaphase chromosomal breaks in bone marrow cells at 100 mg/kg, ip after 24 hrs; format: functional; conditions: route intraperitoneal; summary of the method: as §3
[30] = system: Mus musculus; assay: Clastogenic effect on C57BL mouse assessed as number of metaphase chromosomal centromere/centromeric fusion in bone marrow cells at 10 mg/kg, ip after 48 hrs; format: functional; conditions: route intraperitoneal; summary of the method: as §3
[31] = system: Mus musculus; assay: Clastogenic effect on C57BL mouse assessed as bone marrow cells with abberation at 10 mg/kg, ip after 24 hrs; format: functional; conditions: route intraperitoneal; summary of the method: as §3
[32] = system: Mus musculus; assay: Clastogenic effect on C57BL mouse assessed as mitotic index in bone marrow cells at 100 mg/kg, ip after 48 hrs; format: functional; conditions: route intraperitoneal; summary of the method: as §4
[33] = system: Mus musculus; assay: Clastogenic effect on C57BL mouse assessed as number of metaphase chromosomal fragments in bone marrow cells at 10 mg/kg, ip after 48 hrs; format: functional; conditions: route intraperitoneal; summary of the method: as §3
[34] = system: Mus musculus; assay: Clastogenic effect on C57BL mouse assessed as mitotic index in bone marrow cells at 10 mg/kg, ip after 48 hrs; format: functional; conditions: route intraperitoneal; summary of the method: as §4
[35] = system: Mus musculus; assay: Clastogenic effect on C57BL mouse assessed as bone marrow cells with abberation at 100 mg/kg, ip after 48 hrs; format: functional; conditions: route intraperitoneal; summary of the method: as §3
[36] = system: DOHH-2; assay: Induction of apoptosis in human DOHH2 cells assessed as increase in histone-associated oligonucleotide level after 24 hrs by ELISA; format: functional, cell-based
Summary of the method: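 DOHH-2 cells exposed 24 h to equitoxic compound concentrations versus untreated control; cytosolic fractions of 1 × 10⁴ cells used in sandwich ELISA (anti-histone capture, peroxidase-conjugated anti-DNA detection) for histone-associated DNA fragments, read at 405 nm; means ± SD of three independent experiments.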

[37] = Cytotoxicity against human 293T after 72 hrs by MTT assay; format: cell-based; conditions: HEK-293T; summary of the method: as §2
[38] = system: Mus musculus; assay: Clastogenic effect on C57BL mouse assessed as number of metaphase chromosomal fragments in bone marrow cells at 100 mg/kg, ip after 24 hrs; format: functional; conditions: route intraperitoneal; summary of the method: as §3

SMILES | IC50 [7] [µM] | Activity [8] | IC50 [9] [µM] | IC50 [10] [µM] | Activity [11] | IC50 [12] [µM] | Activity [13] | Activity [14] | Activity [15] [%] | Activity [16] | Activity [17] [%] | Activity [18] [%] | Activity [19] | Activity [20] | Activity [21] | IC50 [22] [µM] | Activity [23] | Activity [24] [%] | Activity [25] | Activity [26] | also measured
CO[C@@]12[C@H](COC(N)=O)C3=C(C(=O)C(C)=C(N)C3=O)N1C[C@@H]1N[C@@H]12 [MITOMYCIN] |  |  |  |  |  |  |  |  |  |  |  |  |  |  |  |  |  |  |  |  | Activity [1]: 10; Activity [2]: 13; Activity [3]: 11; Activity [4]: 0; Activity [5]: 5.49%; Activity [6]: 46.67%
COP(=O)(CNC1(C(=O)O)CCCCCCC1)OC | 73.5 | 11 | 127 | 37.4 | 0 | 71.4 | 2 | 3 | 11.35 | 1 | 4.67 | 5.43 | 0 | 12 | 10 | 115 | 1 | 13.06 | 0 | 0 | IC50 [27]: 79.1 µM; Activity [28]: 0; Activity [29]: 4; Activity [30]: 14; Activity [31]: 3.71%; Activity [32]: 9.67%; Activity [33]: 1; Activity [34]: 13.95%; Activity [35]: 5%; Activity [36]: Active; IC50 [37]: 176 µM; Activity [38]: 3
COP(=O)(CNC1(C(=O)O)CCCCCC1)OC | 85.9 | 3 | 169 | 88.1 | 0 | 91.2 | 3 | 4 | 14.37 | 0 | 1 | 3.33 | 0 | 3 | 7 | 151 | 0 | 13.24 | 0 | 0 | IC50 [27]: 101 µM; Activity [28]: 0; Activity [29]: 7; Activity [30]: 3; Activity [31]: 2.85%; Activity [32]: 12%; Activity [33]: 0; Activity [34]: 9.58%; Activity [35]: 2.72%; IC50 [37]: > 200 µM; Activity [38]: 0

Source: ChEMBL document CHEMBL1156693, “Novel N-(phosphonomethyl) glycine derivatives: Design, characterization and biological activity” (Eur J Med Chem, 2008)
